# Screening data as filed in PubChem BioAssay.
# Shown are actives, neighbours in structure and some others; about 5.8% of the full set was active somewhere.
# KDM4C inh – inhibitors of human demethylase GASC-1 KDM4C. GST-KDM4C 2-372, H3K9me3 peptide, LANCE TR-FRET. inhibition, % at 12.5 µM. hit rate 0.15% among 96,000. AID 720574;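 active = mean replicate inhibition above about 25%, with at least 55% of replicates also reaching it, limit read from the data, passing the limit was not always enough; inconclusive = only one of those two conditions met; inactive = neither condition met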
#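 Test system – GST-tagged GASC-1 (JMJD2C) catalytic fragment, aa 2-372 · Medium – HEPES buffer, pH 7.5, plus ascorbate · Reagent – H3K9me3 peptide with Fe(II)/2OG · Compound – one test concentration per compound · Timing – 30 min reaction, 60 min detection, RT · Technique – TR-FRET with Eu antibody and ULight streptavidin, EDTA stop · Read-out basis – inhibition from TR-FRET ratio decrease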
# T cruzi growth-1 – inhibitors of T. cruzi proliferation; T. cruzi beta-gal in NIH3T3, GalScreen luminescence, 90 h; inhibition, % at 8.34 µM; hit rate 5.9% among 77,000;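 active = mean inhibition above about 93%, with at least 55% of replicates each passing it, limit read from the data, passing the limit was not always enough; inconclusive = only one of those two conditions holds; inactive = neither condition holds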
# IDH1 R132H inh – inhibitors of human IDH1 R132H | IDH1 R132H reductase, diaphorase/resazurin fluorescence, 60 min | AID 624101 | hit rate 0.18% among 70,000 | O75874 | inhibition, % at 10 µM; in the data active = inhibition above about 34%; inconclusive = no clear call, values can overlap the other calls; inactive = below about 11%
# Target sequence (O75874 whole entry R132H): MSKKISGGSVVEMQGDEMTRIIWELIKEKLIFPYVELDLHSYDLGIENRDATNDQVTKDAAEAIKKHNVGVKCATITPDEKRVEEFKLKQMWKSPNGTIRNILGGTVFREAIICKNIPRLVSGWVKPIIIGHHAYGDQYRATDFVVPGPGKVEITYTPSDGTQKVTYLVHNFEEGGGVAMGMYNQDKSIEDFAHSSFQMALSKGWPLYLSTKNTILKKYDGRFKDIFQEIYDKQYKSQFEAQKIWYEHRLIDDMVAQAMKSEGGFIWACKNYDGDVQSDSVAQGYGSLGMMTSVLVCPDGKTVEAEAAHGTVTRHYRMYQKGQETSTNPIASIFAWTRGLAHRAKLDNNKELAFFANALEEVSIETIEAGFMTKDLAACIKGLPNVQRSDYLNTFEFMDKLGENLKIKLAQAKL
# Pf Dd2 growth – blocks growth of Plasmodium falciparum Dd2 parasites; P. falciparum Dd2 growth, SYBR Green, 72 h; stronger effect = lower value; activity change, % at 10 µM; hit rate 2.3% among 94,000; in the data active = activity change below about -80%; inconclusive = no clear call, values can overlap the other calls
# T cruzi growth-2 – inhibitors of T. cruzi proliferation; shares compounds with T cruzi growth-1; T. cruzi beta-gal in NIH3T3, GalScreen luminescence, 90 h; inhibition, % at 8.35 µM; hit rate 72% among 5,600; AID 651739;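 active = mean replicate inhibition above about 95% and at least 55% of replicates individually reaching it, limit read from the data; inconclusive = only one of the two criteria is met; inactive = neither criterion is met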
# T cruzi growth-3 – inhibitors of T. cruzi proliferation. inhibition, % at 2.09 µM. T. cruzi beta-gal in NIH3T3, GalScreen luminescence, 90 h. shares compounds with T cruzi growth-1. hit rate 21% among 5,600. AID 651740;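 active = mean inhibition above about 95%, with at least 55% of replicates also reaching it, limit read from the data; inconclusive = meets just one of the two conditions; inactive = meets neither condition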
# NIH3T3 tox – kills mouse NIH/3T3 fibroblasts. shares compounds with T cruzi growth-1. NIH/3T3 viability, CellTiter-Glo ATP luminescence, 90 h. cytotoxicity (signal decrease), % at 8.35 µM. hit rate 14% among 5,600;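 active = mean signal decrease across replicates above about 35% based on untreated-well scatter, with enough replicates individually passing, limit read from the data; inconclusive = no rule stated though some were filed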
# 3T3 cytotox 2 – kills mouse NIH/3T3 fibroblasts; shares compounds with T cruzi growth-1; NIH/3T3 viability, CellTiter-Glo ATP luminescence, 90 h; inhibition, % at 24.9 µM; hit rate 56% among 5,600;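 active = mean loss of cell viability signal at or above a set limit, and enough replicates individually reaching it; inconclusive = meets only the mean limit or only the replicate share; inactive = meets neither condition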
# Numbers stand for hits; 0 = inactive; ? = inconclusive; - = no result given; ! = not active in a repeat.
SMILES,KDM4C inh,T cruzi growth-1,IDH1 R132H inh,Pf Dd2 growth,T cruzi growth-2,T cruzi growth-3,NIH3T3 tox,3T3 cytotox 2
COc1ccc(S(=O)(=O)N(C)C[C@H]2Oc3c(NC(=O)Nc4cccc5ccccc45)cccc3C(=O)N([C@@H](C)CO)C[C@@H]2C)cc1,0,100,0,0,112,0,0,0
C[C@@H]1CCCCO[C@H](CN(C)CC2CCCCC2)[C@@H](C)CN([C@H](C)CO)C(=O)c2cc(NC(=O)Nc3ccc4c(c3)OCO4)ccc2O1,0,97,-,0,109,112,0,83
CO[C@H]1CN(C)C(=O)c2cc(NC(=O)c3ccccc3)ccc2OC[C@@H](C)N(CC2CC2)C[C@H]1C,0,0,-,0,-,-,-,-
CC(C)NC(=O)N(C)C[C@@H]1OCCCC[C@H](C)Oc2ccc(NC(=O)Nc3ccc(C(F)(F)F)cc3)cc2C(=O)N([C@@H](C)CO)C[C@@H]1C,0,?,0,0,109,0,0,0
CCN(C[C@@H]1[C@@H](c2ccc(-c3ccccc3)cc2)[C@H](CO)N1C(C)=O)C(C)=O,0,?,-,0,0,0,0,0
CN1C(=O)c2cc(NC(=O)c3ccc(F)c(F)c3)ccc2OC[C@@H]2O[C@@H](CC(=O)O)CC[C@@H]21,0,0,-,0,-,-,-,-
C[C@@H]1CCCCO[C@@H](CN(C)C(=O)Nc2ccc(C(F)(F)F)cc2)[C@@H](C)CN([C@H](C)CO)C(=O)c2cc(NC(=O)Nc3ccc(C(F)(F)F)cc3)ccc2O1,0,116,-,0,108,0,0,?
O=C(c1cccnc1)N1CC(=O)N2[C@H](C1)[C@H](c1ccc(-c3ccc(F)cc3)cc1)[C@@H]2CO,0,-,-,0,-,-,-,-
C[C@H]1CN([C@@H](C)CO)C(=O)c2cc(Br)cnc2O[C@H]1CN(C)C(=O)C1CCCCC1,0,-,0,0,-,-,-,-
C[C@H](CO)N1C[C@H](C)[C@@H](CN(C)C(=O)Nc2ccccc2)OCc2cn(nn2)CCCC1=O,0,127!,0,0,0,0,0,0
C[C@@H]1CN([C@@H](C)CO)S(=O)(=O)c2ccc(C#CC3CC3)cc2O[C@H]1CN(C)CC1CCOCC1,0,109,0,0,0,0,65,89
COc1ccc(NC(=O)N(C)C[C@H]2Oc3cc(-c4ccc(C)cc4)ccc3S(=O)(=O)N([C@@H](C)CO)C[C@@H]2C)cc1,0,126.2,0,0,107.2,0,0,37.1
C[C@@H]1CN([C@@H](C)CO)C(=O)c2cc(C#Cc3cccc(F)c3)cnc2O[C@H]1CN(C)C(=O)C1CCCCC1,0,117!,0,0,105,0,0,92
CN(CC(=O)Nc1ccccc1Cl)S(=O)(=O)c1ccc(Cl)cc1,-,-,0,-,-,-,-,-
C[C@@H]1CCCCO[C@H](CN(C)S(=O)(=O)c2ccccc2)[C@@H](C)CN([C@@H](C)CO)C(=O)c2cc(NC(=O)Nc3ccc(F)cc3)ccc2O1,0,106.1,-,0,107.5,0,0,35.6
Cc1cccc(-c2ccc([C@@H]3[C@@H](CO)N4CCCCN(Cc5ccncc5)C[C@@H]34)cc2)c1,0,0,-,0,-,-,-,-
CO[C@H]1CN(C)C(=O)c2cc(NC(=O)C3CC3)ccc2OC[C@H](C)N(Cc2cc(F)ccc2F)C[C@@H]1C,0,97.2,0,0,108.4,0,0,45.1
O=C(NC1CCC1)[C@H]1[C@H](CO)[C@H]2Cn3c(ccc(-c4ccccc4F)c3=O)[C@H]2N1Cc1ccncc1,0,0,-,0,-,-,-,-
OC[C@@H]1[C@@H](c2ccc(-c3ccccc3F)cc2)[C@@H]2CN(Cc3ccncc3)CCCCN12,0,0,-,0,-,-,-,-
C[C@@H]1CCCCO[C@@H](CN(C)Cc2ccc(Cl)c(Cl)c2)[C@@H](C)CN([C@H](C)CO)C(=O)c2cc(NC(=O)Nc3ccc4c(c3)OCO4)ccc2O1,0,104,0,0,104,0,0,0
C[C@@H]1CCCCO[C@H](CN(C)S(=O)(=O)c2ccc(Cl)cc2)[C@H](C)CN([C@@H](C)CO)C(=O)c2cc(NC(=O)Nc3ccc(C(F)(F)F)cc3)ccc2O1,0,0,0,0,-,-,-,-
C[C@H](CO)N1C[C@H](C)[C@H](CN(C)C(=O)Nc2cccc3ccccc23)OCCCC[C@H](C)Oc2ccc(NS(=O)(=O)c3ccc(Cl)cc3)cc2C1=O,0,96,-,0,101,0,0,0
C[C@@H]1CCCCO[C@H](CN(C)Cc2ccccc2)[C@@H](C)CN([C@@H](C)CO)C(=O)c2cc(NS(=O)(=O)c3ccc(Cl)cc3)ccc2O1,0,106,-,0,95,0,0,104
COc1ccc2c3c(n(C)c2c1)[C@H](CO)N(Cc1ccccc1OC)CC31CCN(CC2CC2)CC1,-,-,-,0,-,-,-,-
COCC#Cc1ccc2c(c1)O[C@H](CN(C)C(=O)NC(C)C)[C@H](C)CN([C@H](C)CO)S2(=O)=O,0,0,0,-,-,-,-,-
SMILES,KDM4C inh,T cruzi growth-1,IDH1 R132H inh,Pf Dd2 growth,T cruzi growth-2,T cruzi growth-3,NIH3T3 tox,3T3 cytotox 2
C[C@@H]1CN([C@@H](C)CO)C(=O)CCCn2cc(nn2)CO[C@@H]1CN(C)C(=O)Nc1ccccc1,0,?,0,0,0,0,0,0
O=C(NCC[C@@H]1CC[C@H](NC(=O)C2CC2)[C@@H](CO)O1)Nc1ccc(C(F)(F)F)cc1,0,0,0,0,-,-,-,-
Cc1ccc(-c2ccc([C@H]3[C@@H](CO)N4CCCCN(C(=O)Nc5cccc(F)c5)C[C@H]34)cc2)cc1,0,107,-,0,109,115,119,105
C[C@@H]1CN([C@@H](C)CO)C(=O)c2cccc(NC(=O)Nc3ccc(C(F)(F)F)cc3)c2O[C@@H]1CN(C)C(=O)Nc1cccc2ccccc12,0,0,0,0,-,-,-,-
O=C(NO)c1ccc(C(=O)N/N=C/c2cc(O)ccc2Br)cc1,-,-,0,-,-,-,-,-
Cc1cc(N(CC(=O)Nc2ccc(Oc3ccccc3)cc2)S(C)(=O)=O)ccc1Br,-,-,0,-,-,-,-,-
COc1ccc(S(=O)(=O)N(C)C[C@@H]2OCCCC[C@@H](C)Oc3ccc(NC(=O)NC4CCCCC4)cc3C(=O)N([C@@H](C)CO)C[C@@H]2C)cc1,0,0,0,?,-,-,-,-
Cc1ccc(-c2ccc([C@H]3[C@H](CO)N4CCCCN(C(=O)Nc5cccc(F)c5)C[C@@H]34)cc2)cc1,0,106,-,0,99,?,118,105
CN1c2ccc(-c3ccccc3F)cc2[C@@H]2[C@@H](CCN2S(=O)(=O)c2ccc(F)cc2)[C@H]1CO,0,107.6,-,0,111.4,0,?,49.5
CCc1csc(N2[C@@H](C#N)[C@@H](c3ccc(C4=CCCC4)cc3)[C@@H]2CO)n1,0,101,-,0,103,0,42,77
COc1cccc(C(=O)Nc2ccc3c(c2)OC[C@@H](C)N(CCc2ccccc2)C[C@H](C)[C@@H](OC)CN(C)C3=O)c1,0,110,0,0,110,0,0,0
